Activity calls are given as the source filed them. No cut-off for these calls is given here.
Columns and labels:
[1] = target: Hepatocyte growth factor receptor (Homo sapiens, UniProt P08581); assay: Binding affinity to human MET (D1010 to S1367 residues) expressed in bacterial expression system by KINOMEscan assay
HT-29 [2] = assay: Induction of apoptosis in human HT-29 cells assessed as reduction in MCL1 expression after 48 hrs by Western blot analysis; format: functional, cell-based
Procedure, shortened: (§1)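 HT29 or SW620 cells were treated at 0, 25, 50 and 75 μM for 48 h and lysed in RIPA with protease and phosphatase inhibitors. Protein was quantified by BCA. 50 μg lysate was run on 8–15% SDS-PAGE and transferred to PVDF. Blocking was 5% BSA/TBST for 2 h; primary antibodies were applied overnight at 4 °C, then HRP secondary 1 h at room temperature.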

[3] = target: Phosphatidylinositol 4-phosphate 3-kinase C2 domain-containing subunit beta (Homo sapiens, UniProt O00750); assay: Inhibition of human PIK3C2B (M1 to L1634 residues) expressed in mammalian expression system assessed as residual activity at 5 uM by KINOMEscan assay relative to control
HT-29 [4] = assay: Induction of apoptosis in human HT-29 cells assessed as necrotic cells at 75 uM after 48 hrs by Annexin-V-FITC/propidium iodide staining based flow cytometry (reference value: 1.6%); format: functional
[5] = target: NUAK family SNF1-like kinase 2 (Homo sapiens, UniProt Q9H093); assay: Binding affinity to human SNARK (P22 to A333 residues) expressed in mammalian expression system by KINOMEscan assay
SW-620 [6] = assay: Down regulation of CDK1 expression in human SW620 cells after 48 hrs by Western blot analysis; format: functional, cell-based; procedure, shortened: as §1
HT-29 [7] = assay: Induction of apoptosis in human HT-29 cells assessed as late apoptotic cells at 50 uM after 48 hrs by Annexin-V-FITC/propidium iodide staining based flow cytometry (reference value: 4.1%); format: functional
[8] = target: Tyrosine-protein kinase ABL1 (Homo sapiens, UniProt P00519, E255K); assay: Binding affinity to human phosphorylated ABL1 E255K mutant (S229 to K512 residues) expressed in mammalian expression system by KINOMEscan assay
[9] = target: Mitogen-activated protein kinase 8 (Homo sapiens, UniProt P45983); assay: Binding affinity to full length human JNK1 (M1 to Q384 residues) expressed in mammalian expression system by KINOMEscan assay
[10] = target: Cyclin-dependent kinase 16 (Homo sapiens, UniProt Q00536); assay: Binding affinity to human PCTK1 (G160 to A474 residues) expressed in mammalian expression system by KINOMEscan assay
[11] = target: T1, Mitogen-activated protein kinase 11 (Homo sapiens, UniProt Q15759); assay: Inhibition of full length human p38beta (M1 to Q364 residues) expressed in bacterial expression system assessed as residual activity at 5 uM by KINOMEscan assay relative to control
[12] = target: Dual specificity tyrosine-phosphorylation-regulated kinase 1B (Homo sapiens, UniProt Q9Y463); assay: Inhibition of full length human DYRK1B (M1 to S629 residues) expressed in bacterial expression system assessed as residual activity at 5 uM by KINOMEscan assay relative to control
[13] = target: ALK tyrosine kinase receptor (Homo sapiens, UniProt Q9UM73); assay: Inhibition of human ALK (I1088 to E1409 residues) expressed in mammalian expression system assessed as residual activity at 5 uM by KINOMEscan assay relative to control
[14] = target: MAP/microtubule affinity-regulating kinase 3 (Homo sapiens, UniProt P27448); assay: Binding affinity to full length human MARK3 (M1 to L729 residues) expressed in bacterial expression system by KINOMEscan assay
[15] = target: T2, Mitogen-activated protein kinase 10 (Homo sapiens, UniProt P53779); assay: Binding affinity to human JNK3 (V28 to Q422 residues) expressed in mammalian expression system by KINOMEscan assay
Homo sapiens [16] = organism: Homo sapiens; assay: Inhibition of PI3K in human SW620 cells assessed as reduction in AKT phosphorylation at T308 residue up to 75 uM after 48 hrs by Western blot analysis; format: cell-based
HT-29 [17] = assay: Effect on total AKT expression in human HT-29 cells up to 75 uM after 48 hrs by Western blot analysis; format: ADME, cell-based; details: ht-29, 48 h; procedure, shortened: as §1
[18] = target: Mitogen-activated protein kinase kinase kinase 4 (Homo sapiens, UniProt Q9Y6R4); assay: Binding affinity to human MAP3K4 (G1319 to E1608 residues) expressed in bacterial expression system by KINOMEscan assay
[19] = target: T2, Mitogen-activated protein kinase 10; assay: Inhibition of human JNK3 (V28 to Q422 residues) expressed in mammalian expression system assessed as residual activity at 5 uM by KINOMEscan assay relative to control
SW-620 [20] = assay: Cell cycle arrest in human SW620 cells assessed as increase in accumulation at G2/M-phase after 48 hrs by propidium iodide staining based flow cytometry; format: functional
[21] = target: NUAK family SNF1-like kinase 2 (Homo sapiens) (UniProt Q9H093); assay: Inhibition of human SNARK (P22 to A333 residues) expressed in mammalian expression system assessed as residual activity at 5 uM by KINOMEscan assay relative to control
HT-29 [22] = assay: Induction of apoptosis in human HT-29 cells assessed as late apoptotic cells at 25 uM after 48 hrs by Annexin-V-FITC/propidium iodide staining based flow cytometry (reference value: 4.1%); format: functional
Homo sapiens [23] = organism: Homo sapiens; assay: Inhibition of PI3K in human SW620 cells assessed as reduction in AKT phosphorylation at S473 residue up to 75 uM after 48 hrs by Western blot analysis; format: cell-based
[24] = target: Fibroblast growth factor receptor 2 (Homo sapiens, UniProt P21802); assay: Binding affinity to partial length human FGFR2 (D457 to E769 residues) expressed in bacterial expression system by KINOMEscan assay
SW-620 [25] = assay: Cell cycle arrest in human SW620 cells assessed as accumulation at S-phase at 25 uM after 48 hrs by propidium iodide staining based flow cytometry (reference value: 43.72%); format: functional
[26] = target: RAC-beta serine/threonine-protein kinase (Homo sapiens, UniProt P31751); assay: Inhibition of human AKT2 expressed in bacterial expression system assessed as residual activity at 5 uM by KINOMEscan assay relative to control
[27] = target: Tyrosine-protein kinase ABL1 (Homo sapiens, UniProt P00519); assay: Inhibition of human non-phosphorylated ABL1 (S229 to K512 residues) expressed in mammalian expression system assessed as residual activity at 5 uM by KINOMEscan assay relative to control
[28] = target: Protein kinase C epsilon type (Homo sapiens) (UniProt Q02156); assay: Inhibition of human PRKCE (A378 to P737 residues) expressed in mammalian expression system assessed as residual activity at 5 uM by KINOMEscan assay relative to control
[29] = target: Tyrosine-protein kinase BTK (Homo sapiens, UniProt Q06187); assay: Binding affinity to full length human BTK (M1 to S659 residues) expressed in mammalian expression system by KINOMEscan assay
[30] = target: T1, Mitogen-activated protein kinase 11; assay: Binding affinity to full length human p38beta (M1 to Q364 residues) expressed in bacterial expression system by KINOMEscan assay

T2 sequence (P53779 whole entry, the tested form may be a part): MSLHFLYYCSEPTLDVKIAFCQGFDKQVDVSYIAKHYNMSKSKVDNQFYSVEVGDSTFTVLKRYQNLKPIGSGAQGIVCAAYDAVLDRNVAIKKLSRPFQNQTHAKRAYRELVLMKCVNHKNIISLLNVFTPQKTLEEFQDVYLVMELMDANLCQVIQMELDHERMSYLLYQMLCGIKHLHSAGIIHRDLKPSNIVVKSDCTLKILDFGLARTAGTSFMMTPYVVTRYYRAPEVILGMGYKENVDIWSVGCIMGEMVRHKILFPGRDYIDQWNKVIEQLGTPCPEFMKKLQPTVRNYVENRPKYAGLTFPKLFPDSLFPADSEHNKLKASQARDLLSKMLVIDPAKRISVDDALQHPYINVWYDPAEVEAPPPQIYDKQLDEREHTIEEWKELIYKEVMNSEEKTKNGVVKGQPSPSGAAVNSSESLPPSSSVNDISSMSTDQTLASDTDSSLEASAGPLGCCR
T1 sequence (Q15759 whole entry, the tested form may be a part): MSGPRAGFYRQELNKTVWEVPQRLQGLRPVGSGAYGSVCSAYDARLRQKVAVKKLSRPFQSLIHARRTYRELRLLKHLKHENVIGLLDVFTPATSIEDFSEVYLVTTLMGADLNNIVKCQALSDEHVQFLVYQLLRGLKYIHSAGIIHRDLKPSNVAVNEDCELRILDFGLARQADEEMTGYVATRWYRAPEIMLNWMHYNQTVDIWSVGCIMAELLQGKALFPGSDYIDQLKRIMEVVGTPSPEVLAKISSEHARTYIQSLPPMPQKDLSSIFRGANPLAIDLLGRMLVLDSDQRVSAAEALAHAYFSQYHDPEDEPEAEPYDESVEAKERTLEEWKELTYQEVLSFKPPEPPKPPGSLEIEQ
Sequence of Cyclin-dependent kinase 16 (Q00536 whole entry, the tested form may be a part): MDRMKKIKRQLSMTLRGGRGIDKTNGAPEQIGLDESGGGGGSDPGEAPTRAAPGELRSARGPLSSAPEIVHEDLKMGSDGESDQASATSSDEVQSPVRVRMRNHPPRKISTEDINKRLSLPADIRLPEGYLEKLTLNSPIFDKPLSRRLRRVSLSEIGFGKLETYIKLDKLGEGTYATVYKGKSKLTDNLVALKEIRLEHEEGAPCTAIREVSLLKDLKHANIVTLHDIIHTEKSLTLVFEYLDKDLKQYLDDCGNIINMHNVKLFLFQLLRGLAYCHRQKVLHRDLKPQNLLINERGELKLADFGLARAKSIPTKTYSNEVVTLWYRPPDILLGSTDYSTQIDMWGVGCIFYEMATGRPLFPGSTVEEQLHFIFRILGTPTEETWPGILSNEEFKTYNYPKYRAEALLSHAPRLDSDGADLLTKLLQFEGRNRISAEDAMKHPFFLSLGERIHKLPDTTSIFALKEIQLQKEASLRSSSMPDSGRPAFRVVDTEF
Sequence of MAP/microtubule affinity-regulating kinase 3 (P27448 whole entry, the tested form may be a part): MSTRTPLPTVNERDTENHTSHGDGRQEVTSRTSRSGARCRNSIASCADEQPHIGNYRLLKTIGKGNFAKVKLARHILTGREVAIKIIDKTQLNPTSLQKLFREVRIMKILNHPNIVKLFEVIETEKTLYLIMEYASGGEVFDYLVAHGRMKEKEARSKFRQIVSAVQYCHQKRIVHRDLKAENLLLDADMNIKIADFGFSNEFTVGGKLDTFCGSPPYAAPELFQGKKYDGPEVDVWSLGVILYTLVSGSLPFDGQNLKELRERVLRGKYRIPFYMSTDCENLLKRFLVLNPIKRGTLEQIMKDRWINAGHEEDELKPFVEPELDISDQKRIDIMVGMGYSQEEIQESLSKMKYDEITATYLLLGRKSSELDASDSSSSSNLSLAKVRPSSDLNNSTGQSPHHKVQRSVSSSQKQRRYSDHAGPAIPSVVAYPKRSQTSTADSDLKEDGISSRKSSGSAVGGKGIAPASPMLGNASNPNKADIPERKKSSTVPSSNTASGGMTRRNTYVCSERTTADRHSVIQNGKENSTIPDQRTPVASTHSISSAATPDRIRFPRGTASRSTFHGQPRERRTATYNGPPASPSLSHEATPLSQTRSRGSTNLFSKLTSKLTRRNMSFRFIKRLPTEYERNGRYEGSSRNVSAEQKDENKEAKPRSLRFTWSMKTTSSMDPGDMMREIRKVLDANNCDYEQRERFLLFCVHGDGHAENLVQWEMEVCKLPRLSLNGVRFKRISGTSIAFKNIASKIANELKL
Sequence of Dual specificity tyrosine-phosphorylation-regulated kinase 1B (Q9Y463 whole entry, looked up, the tested form may be a part): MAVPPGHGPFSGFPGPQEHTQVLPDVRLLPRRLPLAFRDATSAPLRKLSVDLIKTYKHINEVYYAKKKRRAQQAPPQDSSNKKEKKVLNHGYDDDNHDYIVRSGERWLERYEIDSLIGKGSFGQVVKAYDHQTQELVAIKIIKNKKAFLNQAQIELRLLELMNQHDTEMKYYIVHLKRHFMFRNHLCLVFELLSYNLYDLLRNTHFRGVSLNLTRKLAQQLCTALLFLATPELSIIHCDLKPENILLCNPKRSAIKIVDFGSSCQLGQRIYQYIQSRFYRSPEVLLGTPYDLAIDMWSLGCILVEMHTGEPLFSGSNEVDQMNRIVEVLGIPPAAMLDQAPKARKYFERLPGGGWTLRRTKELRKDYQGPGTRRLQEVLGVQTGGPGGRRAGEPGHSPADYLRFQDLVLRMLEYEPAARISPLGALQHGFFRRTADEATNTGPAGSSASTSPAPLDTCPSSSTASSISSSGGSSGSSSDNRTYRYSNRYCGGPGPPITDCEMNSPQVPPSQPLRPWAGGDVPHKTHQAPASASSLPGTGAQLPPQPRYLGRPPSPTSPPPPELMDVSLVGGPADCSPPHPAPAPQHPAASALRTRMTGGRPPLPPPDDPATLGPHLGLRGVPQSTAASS
Sequence of Mitogen-activated protein kinase kinase kinase 4 (Q9Y6R4 whole entry, the tested form may be a part): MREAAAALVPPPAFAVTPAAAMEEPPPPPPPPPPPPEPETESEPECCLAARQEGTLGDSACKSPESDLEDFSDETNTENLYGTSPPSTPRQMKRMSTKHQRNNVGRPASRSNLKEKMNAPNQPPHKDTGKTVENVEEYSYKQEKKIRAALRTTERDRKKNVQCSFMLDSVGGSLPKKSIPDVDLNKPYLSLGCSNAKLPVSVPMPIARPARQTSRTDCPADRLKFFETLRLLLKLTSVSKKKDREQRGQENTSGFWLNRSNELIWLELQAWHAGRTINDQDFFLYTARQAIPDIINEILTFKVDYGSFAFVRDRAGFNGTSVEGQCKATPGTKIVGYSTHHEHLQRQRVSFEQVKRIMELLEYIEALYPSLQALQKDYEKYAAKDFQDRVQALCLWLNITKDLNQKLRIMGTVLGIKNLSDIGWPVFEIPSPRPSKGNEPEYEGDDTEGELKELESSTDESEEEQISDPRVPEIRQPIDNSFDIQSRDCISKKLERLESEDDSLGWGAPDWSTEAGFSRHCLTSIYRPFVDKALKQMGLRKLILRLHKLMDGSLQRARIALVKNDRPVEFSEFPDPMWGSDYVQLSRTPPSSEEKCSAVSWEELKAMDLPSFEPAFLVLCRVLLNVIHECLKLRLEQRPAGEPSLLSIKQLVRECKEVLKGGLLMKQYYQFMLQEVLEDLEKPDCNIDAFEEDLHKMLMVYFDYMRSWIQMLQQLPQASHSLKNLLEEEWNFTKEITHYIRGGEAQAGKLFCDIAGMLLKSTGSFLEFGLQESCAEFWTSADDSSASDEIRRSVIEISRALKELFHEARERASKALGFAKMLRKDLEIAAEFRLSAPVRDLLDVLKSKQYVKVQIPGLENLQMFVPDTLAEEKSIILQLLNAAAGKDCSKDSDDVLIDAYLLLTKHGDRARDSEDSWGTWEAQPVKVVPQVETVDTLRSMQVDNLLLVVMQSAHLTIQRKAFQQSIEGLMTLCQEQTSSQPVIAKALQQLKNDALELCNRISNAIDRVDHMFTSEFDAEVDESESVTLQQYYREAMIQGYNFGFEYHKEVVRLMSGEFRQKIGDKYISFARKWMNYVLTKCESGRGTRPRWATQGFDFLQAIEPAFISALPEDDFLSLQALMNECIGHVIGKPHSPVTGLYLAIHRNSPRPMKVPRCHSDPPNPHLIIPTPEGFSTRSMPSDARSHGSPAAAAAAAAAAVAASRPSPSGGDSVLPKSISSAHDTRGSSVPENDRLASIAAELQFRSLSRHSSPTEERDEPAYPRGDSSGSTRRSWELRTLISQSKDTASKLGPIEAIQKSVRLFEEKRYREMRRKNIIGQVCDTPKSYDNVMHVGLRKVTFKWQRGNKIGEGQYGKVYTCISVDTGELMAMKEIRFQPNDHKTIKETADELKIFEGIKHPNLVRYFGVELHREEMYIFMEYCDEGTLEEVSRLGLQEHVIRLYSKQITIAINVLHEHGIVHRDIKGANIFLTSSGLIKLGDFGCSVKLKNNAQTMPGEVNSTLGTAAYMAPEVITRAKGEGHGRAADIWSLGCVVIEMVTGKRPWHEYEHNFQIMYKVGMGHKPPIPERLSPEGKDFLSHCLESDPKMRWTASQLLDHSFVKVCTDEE
Sequence of Protein kinase C epsilon type (Homo sapiens) (Q02156 whole entry, the tested form may be a part): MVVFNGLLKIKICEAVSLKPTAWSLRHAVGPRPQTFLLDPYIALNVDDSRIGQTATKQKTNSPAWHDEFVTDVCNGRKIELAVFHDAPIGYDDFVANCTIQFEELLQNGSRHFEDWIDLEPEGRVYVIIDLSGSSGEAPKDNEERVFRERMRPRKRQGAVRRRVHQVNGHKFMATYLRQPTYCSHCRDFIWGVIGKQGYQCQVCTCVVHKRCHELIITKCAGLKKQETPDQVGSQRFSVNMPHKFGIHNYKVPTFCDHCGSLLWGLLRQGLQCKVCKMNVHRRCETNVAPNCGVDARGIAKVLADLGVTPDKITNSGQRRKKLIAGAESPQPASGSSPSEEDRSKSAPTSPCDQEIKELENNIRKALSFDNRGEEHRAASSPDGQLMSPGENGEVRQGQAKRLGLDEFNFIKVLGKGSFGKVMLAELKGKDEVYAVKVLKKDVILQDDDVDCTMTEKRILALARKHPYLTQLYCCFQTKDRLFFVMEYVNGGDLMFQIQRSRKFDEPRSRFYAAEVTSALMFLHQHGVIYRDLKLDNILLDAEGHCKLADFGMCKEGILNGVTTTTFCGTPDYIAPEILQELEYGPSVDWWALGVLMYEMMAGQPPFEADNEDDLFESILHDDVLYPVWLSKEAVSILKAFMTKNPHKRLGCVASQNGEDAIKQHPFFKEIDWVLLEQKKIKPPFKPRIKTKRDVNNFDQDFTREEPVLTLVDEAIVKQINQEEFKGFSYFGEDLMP

CC(C)CN(C(=O)c1cccnc1)c1c2ccccc2c(=O)n2c1[nH]c1ccccc12
Kd [1]: ≥ 5 µM
Activity (HT-29 [2]): Dose-dependent effect
Activity [3]: 97%
Activity (HT-29 [4]): 18.8%
Kd [5]: ≥ 5 µM
Activity (SW-620 [6]): Dose-dependent effect
Activity (HT-29 [7]): 13.7%
Kd [8]: ≥ 5 µM
Kd [9]: ≥ 5 µM
Kd [10]: ≥ 5 µM
Activity [11]: 100%
Activity [12]: 95%
Activity [13]: 65%
Kd [14]: ≥ 5 µM
Kd [15]: ≥ 5 µM
inhibition (Homo sapiens [16]): Active
Activity (HT-29 [17]): Non-Toxic
Kd [18]: ≥ 5 µM
Activity [19]: 95%
Activity (SW-620 [20]): Dose-dependent effect
Activity [21]: 100%
Activity (HT-29 [22]): 8%
inhibition (Homo sapiens [23]): Active
Kd [24]: ≥ 5 µM
Activity (SW-620 [25]): 43.71%
Activity [26]: 100%
Activity [27]: 65%
Activity [28]: 100%
Kd [29]: ≥ 5 µM
Kd [30]: ≥ 5 µM

Source: ChEMBL document CHEMBL4229410, “Facile construction of fused benzimidazole-isoquinolinones that induce cell-cycle arrest and apoptosis in colorectal cancer cells” (Bioorg Med Chem, 2018)
